From the RNAGym collection of RNA variant scans (doi:10.1038/s41586-018-0170-7) come the findings set out here.

B1: tRNA (parent)
chain: GUUCCGUUGGCGUAAUGGUAACGCGUCUCCCUCCUAAGGAGAAGACUGCGGGUUCGAGUCCCGUACGGAACG

The variants in this series derive from B1. Kind of series: yeast fitness, log relative to wild type (ln ratio); higher = fitter; tRNA-Arg(CCU), competitive growth, 37 C, 1 M NaCl. Put shortly:
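Variants were counted by 125 bp paired-end Illumina sequencing after pools of a combinatorial tRNA-Arg(CCU) library, held on a HIS3 centromeric plasmid in BY4742 lacking the chromosomal gene, grew ~6.5 generations (~26.5 h) in SC-HIS 1M NaCl at 37 °C. Each genotype's fitness is the natural log of its generations relative to the wild type's. Generations were OD-scaled log2 output/input frequencies, inverse-variance weighted over replicates.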
With G1A U2G C66A A70G C71U, the “yeast fitness (ln)” value was -0.191.
As to G1A U2G C27U C46U C66U A70U C71U, the “yeast fitness (ln)” value is -0.434.
Turning to G1A U2G C27U C71U, the “yeast fitness (ln)” value was -0.108.
In the case of G1A U2G C27U A43C C66U it was -0.123.
For the variant G1A U2G A43C A69G A70U C71U, the “yeast fitness (ln)” value is -0.54.
In the case of G1A U2G C27U A43C A70G C71U it was -0.246; in that of G1A U2C G6U C27U A70G, -0.186.
As for G1A U2C G6U C27U A70U, the figure is -0.134; as for G1A U2G C46U A69G A70G, -0.163; as for G1A U2G C46U A69G A70U, -0.238.
As for G1A U2G C27U A43C A69G A70G C71U, the “yeast fitness (ln)” value is -0.262.
As to G1A U2G C27U A43C C46U, the “yeast fitness (ln)” value was -0.038.
As for G1A U2G C27U A43C C66U A69G A70U C71U, the “yeast fitness (ln)” value was -0.332.
Regarding G1A U2C G6U C27U A43C C66A A69G A70G C71U, the “yeast fitness (ln)” value is -0.272.
Regarding G1A U2G C46U A70G C71U, the “yeast fitness (ln)” value is -0.166.
In the case of G1A U2G C27U C46U A69G A70G C71U it was -0.292; in that of G1A U2G C46U C66U A69G A70U C71U, -0.321.
As for G1A U2G C27U A70U C71U, the figure is -0.0262; as for G1A U2G C27U A43C C66A A70U C71U, -0.499; as for G1A U2G A43C C46U C66U A69G A70U C71U, -0.341.
As to G1A U2G C27U A69G, the “yeast fitness (ln)” value is -0.145.
In the case of G1A U2G A43C C66U A69G C71U it was -0.497; in that of G1A U2G C27U A43C C46U A70G C71U, -0.223.
For G1A U2G C27U, the “yeast fitness (ln)” value is -0.0429.
In the case of G1A U2G A43C C66U it was -0.246; in that of G1A U2G A43C C66U A69G A70G C71U, -0.457.
As for G1A U2G C46U C66A C71U, the figure is -0.0962; as for G1A U2G A43C C46U A69G, -0.0712; as for G1A U2C G6U C66A A69G A70G C71U, -0.0278.
Take G1A U2C G6U C66U A70G C71U: the “yeast fitness (ln)” value was -0.0525.
In the case of G1A U2G C27U C46U C66A A70U it was -0.138; in that of G1A U2G C27U C46U C66A A70G, -0.195.
Take G1A U2C G6U C66U A69G A70G: the “yeast fitness (ln)” value is -0.362.
In the case of G1A U2C G6U C66U A69G A70U it was -0.244; in that of G1A U2G C27U A43C C46U C66U A69G A70G C71U, -0.3.
In the case of G1A U2G C46U C66U C71U it was -0.117; in that of G1A U2G C27U A43C A69G A70U, -0.281.
As to G1A U2G C27U A43C A69G A70G, the “yeast fitness (ln)” value is -0.263.
Consider G1A U2C G6U C27U C66U A69G A70G C71U, for which the “yeast fitness (ln)” value was -0.251.
As for G1A U2C G6U C66A A70U C71U, the figure is -0.16.
Turning to G1A U2G A43C C46U C66U A70G C71U, the “yeast fitness (ln)” value was -0.243.
In the case of G1A U2G C27U C46U C66U A69G A70G C71U it was -0.267; in that of G1A U2C G6U C27U A43C C71U, -0.263.
As for G1A U2C G6U C66U A70U, the figure is -0.153.
On to G1A U2C G6U C66U A70G, for which the “yeast fitness (ln)” value is -0.302.
As for G1A U2G A43C C46U C66U A69G A70G, the figure is -0.254.
In the case of G1A U2G A43C C46U C66U A69G A70U it was -0.181; in that of G1A U2C G6U C27U C66U A70U, -0.176.
Consider G1A U2C G6U C27U A70U C71U, for which the “yeast fitness (ln)” value is -0.287.
As to G1A U2G C46U A70U C71U, the “yeast fitness (ln)” value amounted to 0.00364.
In the case of G1A U2G C27U C46U A69G C71U it was -0.206.
As for G1A U2G C66U A69G C71U, the figure is -0.254; as for G1A U2G C27U C66U A70U C71U, -0.365; as for G1A U2C G6U C46U C66U A70G, -0.265.
Consider G1A U2C G6U C46U C66U A70U, for which the “yeast fitness (ln)” value was -0.0663.
Consider G1A U2G C27U A43C C46U C66A A70U C71U, for which the “yeast fitness (ln)” value is -0.35.
On to G1A U2G C27U C46U C66A A69G A70U, for which the “yeast fitness (ln)” value was -0.191.
As for G1A U2C G6U C27U C46U A70U C71U, the figure is -0.13; as for G1A U2G C27U A43C A69G A70U C71U, -0.353; as for G1A U2C G6U C27U A43C C66U A69G A70G C71U, -0.117.
For G1A U2G A43C C66U A70U, the “yeast fitness (ln)” value is -0.185.
G1A U2G A43C C66U A70G: the “yeast fitness (ln)” value was -0.214.
In the case of G1A U2G C27U A69G A70U C71U it was -0.386; in that of G1A U2G A69G A70G, -0.118; in that of G1A U2G A69G A70U, -0.232.
For the variant G1A U2C G6U C27U A43C C46U C66U A70U C71U, the “yeast fitness (ln)” value is -0.315.
For G1A U2G A43C A70U, the “yeast fitness (ln)” value is -0.33.
As for G1A U2G A43C A70G, the figure is -0.108.
In the case of G1A U2C G6U C27U A69G A70G C71U it was -0.22.
In the case of G1A U2G A43C C66U A70G C71U it was -0.22; in that of G1A U2C G6U C46U C66U C71U, -0.0885; in that of G1A U2C G6U C27U C46U C66A A70G C71U, -0.0279.
Turning to G1A U2G C46U C66U A70G, the “yeast fitness (ln)” value is -0.148.
In the case of G1A U2G C46U C66U A70U it was -0.0831; in that of G1A U2C G6U C27U C46U C66A A70U C71U, -0.264.
In the case of G1A U2C G6U C27U C66U A70G C71U it was -0.496; in that of G1A U2G, -0.0263.
Turning to G1A U2G A43C C46U C66U A69G C71U, the “yeast fitness (ln)” value was -0.404.
In the case of G1A U2C G6U C27U A69G A70U C71U it was -0.467.
As for G1A U2G C27U C66U A69G C71U, the figure is -0.395; as for G1A U2G C46U C66A A69G A70U, -0.0906.
As for G1A U2G A43C C66U A69G A70G, the figure is -0.328; as for G1A U2G A43C C66U A69G A70U, -0.287.
